Experimental data from PubChem BioAssay AID488948 (Broad Institute, 2010).
Records with an inconclusive call do not appear. Activity calls are given as the source filed them.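 How the source made its calls: active means compounds raising caspase signal whose fitted AC50 is at or under a set limit scaled from top dose; inconclusive means flat fit at middling activation, or poor curve fit; inactive means the rest.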

Tests used:
[1] = system: MEWO unprimed cells, caspase-3/7 Glo luminescence, 3 h; assay: apoptosis induction, MEWO cells without priming – caspase-Glo luminescence, dry powder, counter-screen for Bcl2-A1 inhibitor project, dose response (AID 488948)
How it was run: (§1)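 Assay system: unprimed A1-expressing MEWO cells; quantity: 2500 cells per well; medium: RPMI-1640, 10% fetal bovine serum; dosing: compound added by pin transfer, day after plating; schedule: 3 h compound exposure (37 °C), 1 h reagent (RT); detection: CaspaseGlo luminescence after 1 h at room temperature; read-out: caspase activation from luminescent signal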

[2] = as above; conditions: MEWO unprimed cells, caspase-3/7 Glo luminescence, 3 h, hits give high values
How it was run: as §1

COc1ccc(N(C(=O)CCl)C(C(=O)NCCc2ccccc2)c2cccs2)cc1Cl (centres undefined) gave an AC50 [1] of 15.6 µM.

In the case of Cc1cccc(CS(=O)(=O)c2ncc(Cl)c(C(=O)Nc3nnc(C(C)C)s3)n2)c1, the max caspase activation ([2]; at 150 µM) is reported as -3.23% (inactive).

In the case of Cn1c(=NC(=O)CCl)sc2ccccc21, the max caspase activation ([2]; at 0.068 µM) is reported as -1.67% (inactive).

With Cc1c(CCOC(=O)c2ccc(N3CCOCC3)c([N+](=O)[O-])c2)sc[n+]1CC#N the AC50 [1] was > 100 µM (inactive).

For CCSc1nnc(NC(=O)c2nc(S(=O)(=O)Cc3ccc(F)cc3)ncc2Cl)s1, the max caspase activation ([2]; at 150 µM) was -5.59% (inactive).

For CCc1nnc(NC(=O)c2nc(S(=O)(=O)Cc3ccccc3)ncc2Cl)s1, the max caspase activation ([2]; at 0.068 µM) was -1.73% (inactive).

In the case of CC(=O)N[C@H]1[C@H](O[C@H]2CC[C@@]3(C)C(CC[C@]4(C)C3CC=C3[C@@H]5CC(C)(C)CC[C@]5(C(=O)OC5OCC(O)C(O)C5O)C(O)C[C@]34C)C2(C)C)O[C@H](COC2OCC(O)C(OC3OCC(O)C(O)C3O)C2O)[C@@H](O[C@@H]2O[C@@H](C)[C@H](O)[C@@H](O)[C@H]2O[C@@H]2O[C@@H](C)[C@H](O)[C@@H](O)[C@H]2O)[C@@H]1O (some centres undefined), the max caspase activation ([2]; at 135 µM) is reported as -2.6% (inactive).

In the case of Cc1ccc(Sc2c([N+](=O)[O-])c(=O)n(C)c3ccccc23)cc1, the max caspase activation ([2]; at 100 µM) is reported as 3.9% (inactive).

With C/C1=C/C(=O)O[C@@H]2C[C@@H](CC[C@H](C)/C=C\CC1)O[C@@](O)(C1CSC(=O)N1)C2 (some centres undefined) the max caspase activation ([2]; at 46 µM) was 1.79% (inactive).

In the case of O=C(CCl)N=c1sccn1Cc1ccccc1Cl, the AC50 [1] is reported as > 150 µM (inactive).

In the case of CCOC(=O)CSC1=N/C(=C/c2ccc(-n3cncn3)cc2)C(=O)N1C(C)=O, the AC50 [1] is reported as > 150 µM (inactive).

With COc1cc(/C=C(/C#N)c2nc3ccccc3[nH]2)ccc1OCC(=O)Nc1ccccc1C(C)C the max caspase activation ([2]; at 9 µM) was 2.17% (inactive).

With Cc1ccc(CS(=O)(=O)c2ncc(Cl)c(C(=O)Nc3nnc(C(C)C)s3)n2)cc1 the max caspase activation ([2]; at 100 µM) was -3.83% (inactive).

In the case of O=C(Oc1cccc(/C=N/Nc2nc(Nc3ccccc3)nc(N3CCOCC3)n2)c1)c1ccco1, the max caspase activation ([2]; at 68 µM) is reported as 2.05% (inactive).

With C=C1[C@@H](C)[C@H]2[C@H](Cc3ccccc3)NC(=O)[C@]23OC(=O)/C=C\[C@H](O)CCC[C@@H](C)C/C=C/[C@H]3[C@@H]1O the max caspase activation ([2]; at 2.6 µM) was 2.11% (inactive).

In the case of Cc1cc(C(=O)CCl)c(C)n1CCc1ccc(Cl)cc1, the AC50 [1] is reported as 18.4 µM.

With CC(C)(C)n1nc(-c2ccc(Cl)cc2)c2c(N)ncnc21 the max caspase activation ([2]; at 150 µM) was 4.52% (inactive).

With COc1cccc(C(=O)C(C#N)=C(SC)SC)c1 the max caspase activation ([2]; at 150 µM) was -3.79% (inactive).

With Nc1nc(F)nc2c1ncn2[C@@H]1O[C@H](CO)[C@@H](O)[C@H]1O the max caspase activation ([2]; at 0.1 µM) was 2.46% (inactive).
